# Screening data as filed in PubChem.
# M4 ag: CHRM4 agonism in calcium assay | P08173 | CHO-K1 hM4/Gqi5, Fluo-8 calcium fluorescence; vehicle 0%, full acetylcholine response 100% | activation, % at 3 µM | actives 0.14% (n = 360,000) | AID 624127;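 active = activation above the run mean over all test wells plus 3 SD, cut at about 32% in these data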;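 also: peak over basal fluorescence ratio per well then scaled between controls; 0% = DMSO wells and 100% = acetylcholine at EC100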
# M5 PAM: CHRM5 positive allosteric modulation. actives 0.3% (n = 360,000). P08912. CHO-K1 hM5, Fluo-8 calcium, ACh EC20 PAM; 0% = ACh EC20, 100% = ACh EC100. AID 624038. activation, % at 3 µM;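 active = activation above the run cutoff, the mean activation of all test compounds plus 3 SD, cut at about 18% in these data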
# Target sequence (P08912 whole entry, looked up): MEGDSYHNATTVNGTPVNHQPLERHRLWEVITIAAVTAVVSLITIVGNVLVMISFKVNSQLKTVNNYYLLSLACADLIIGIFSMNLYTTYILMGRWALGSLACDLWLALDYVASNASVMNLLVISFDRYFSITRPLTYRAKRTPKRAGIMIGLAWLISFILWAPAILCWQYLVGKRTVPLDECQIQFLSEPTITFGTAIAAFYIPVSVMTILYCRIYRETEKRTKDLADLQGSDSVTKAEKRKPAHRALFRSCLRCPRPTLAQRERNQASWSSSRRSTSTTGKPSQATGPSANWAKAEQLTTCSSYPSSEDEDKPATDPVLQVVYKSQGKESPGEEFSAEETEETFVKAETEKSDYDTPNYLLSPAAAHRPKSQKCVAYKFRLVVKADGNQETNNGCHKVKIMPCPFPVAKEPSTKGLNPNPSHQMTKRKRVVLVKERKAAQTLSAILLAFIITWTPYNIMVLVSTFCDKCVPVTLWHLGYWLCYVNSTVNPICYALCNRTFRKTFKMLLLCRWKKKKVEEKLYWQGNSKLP
#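 Assay system – human M5 receptor in CHO-K1 cells · Read-out – % activation, ACh-normalized · Technique – Fluo-8 calcium fluorescence · Dosing – single-point, 3 µM nominal · Incubation – Fluo-8 loading 80 min at 37 °C plus 30 min room temperature · Repeats – singlicate, one well per test compound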
# M5 ag: agonists of human muscarinic M5 receptor (CHRM5) | CHO-K1 hM5 cells, Fluo-8 calcium fluorescence; 0% DMSO wells, 100% maximal acetylcholine response | activation, % at 3 µM | actives 0.19% (n = 360,000);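 active = activation above the run's mean over test compounds plus 3 SD, cut at about 23% in these data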;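 also: signal is peak over basal fluorescence ratio across the kinetic read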
# CHRM5 antagonist: blocks acetylcholine activation of human M5 receptor; P08912; actives 0.59% (n = 360,000); CHO-hM5 cells, Fluo-8 calcium fluorescence, ACh EC80; inhibition, % at 3 µM;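 active = inhibition above a per-plate cutoff, the mean of that plate's test compounds plus 3 SD, cut at about 27% in these data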;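 also: 0% = acetylcholine EC80 with DMSO and 100% = DMSO without agonist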
# CHRM4 antagonist: blocks acetylcholine activation of human M4 receptor | P08173 | CHO-hM4 cells, ACh EC80, Fluo-8 calcium fluorescence | inhibition, % at 3 µM | actives 0.73% (n = 360,000);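 active = inhibition above its plate's cutoff, the mean inhibition of sample wells plus 3 SD, cut at about 27% in these data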;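 also: 0% = acetylcholine EC80 with DMSO and 100% = DMSO without agonist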
# M4 PAM: potentiates acetylcholine response at human M4 receptor | CHO-K1 hM4/Gqi5, Fluo-8 calcium fluorescence, ACh EC20; 0% = ACh EC20, 100% = maximal ACh | activation, % at 3 µM | actives 0.4% (n = 360,000);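 active = activation above its plate's cutoff, the mean activation of sample wells plus 3 SD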
# Active calls of the source: *; ! = not confirmed by another sample. Rows were chosen to be rich in hits. Some 1.8% of all compounds tested hit in one or more screens of this group.
SMILES,M4 ag,M5 PAM,M5 ag,CHRM5 antagonist,CHRM4 antagonist,M4 PAM
COc1ccc(CNC(=O)C(c2ccc(C)cc2)N(Cc2cccs2)C(=O)c2ccc3c(c2)OCCO3)cc1 (stereo unspecified),24.2,-22.6,3.8,23.9,31.7*,-11.7
Cc1ccc(NC(=O)COC(=O)CCc2nc3ccccc3c(=O)[nH]2)cc1Cl,2.0,1.1,-1.7,7.9,2.2,-7.4
N#C/C(=C\Nc1ccc2cn[nH]c2c1)c1nc(-c2ccccc2)cs1,1.1,-3.1,1.0,3.5,-2.8,2.8
Cc1ccc2c(c1)NC(=O)C(CC(=O)Nc1ccc(CN3CCC(C)CC3)cc1)O2 (stereo unspecified),0.8,-23.6,-5.0,71.1*,98.7*,-16.8
CC(C)CC1CCCCC1OC(=O)C[N+]1(C)CCCCC1 (stereo unspecified),0.8,-15.9,-10.8,97.0*,87.3*,-20.3
C[N+](C)(C)C/C=C1/COCO1,42.0*,-15.6,100.0*,92.0*,9.1,-2.8
CN1CCC(C2(O)c3ccccc3CSc3sccc32)CC1 (stereo unspecified),1.2,-30.5,-14.4,10.6,-1.5,-6.4
CC(=O)N(C)c1ccc(NC(=O)Nc2ccc(Cl)cc2)cc1,26.9,-29.3,7.3,28.9*,26.3,-14.3
Fc1ccc(-c2csc3[n+]2CCS3)cc1,-0.1,2.8,-15.9,-1.4,-0.1,3.8
CCOc1ccc(NC(=O)C2CC(=O)N(CCc3ccc(OC)c(OC)c3)C2)cc1OCC (stereo unspecified),1.3,2.8,-3.1,-7.3,-20.4,6.9
COc1ccccc1C(=O)COC(=O)c1ccccc1O,2.2,-12.8,-3.9,33.2*,-5.9,6.3
CCOC(=O)C(C)(C)Oc1ccc(Cl)cc1,1.6,-5.1,0.0,2.5,-10.3,1.1
O=C1N[C@@H](c2ccccc2)COC(=O)[C@H](Cc2ccc(F)cc2)C/C=C\C[C@H]1CC(=O)N(CCO)Cc1ccccc1,0.8,18.1*,3.0,-5.0,1.1,-0.4
Cc1cccn2c(=O)c(/C=C(\C#N)C(=O)NCc3ccco3)c(N3CCCC(C)C3)nc12 (stereo unspecified),0.4,-4.7,0.0,6.8,13.3,2.7
CCCCCCN1Cc2ccccc2C1,0.2,-2.4,-8.1,7.3,1.7,-6.7
Cc1cc(OC(C)C(=O)N2CCN(c3ccc(F)cc3)CC2)c2c(C)c(C)c(=O)oc2c1 (stereo unspecified),0.2,-5.0,-2.7,14.4,3.0,0.4
Cc1nn(CCCC(=O)NCCc2ccccc2)c(=O)c2nccn12,0.8,-1.0,-0.9,2.2,-4.6,1.0
O=C(NC1CCCCC1)C(c1ccc(F)cc1)N(C(=O)c1csnn1)C1CC1 (stereo unspecified),0.4,5.3,-0.5,-4.0,-11.5,19.4*
COCCNC(=O)C1(C)CCCN(C(=O)Cc2ccc3ccccc3c2)C1 (stereo unspecified),2.2,2.5,0.7,-9.7,-15.5,17.3*
CCCS(=O)(=O)NC(=O)C1(C)CCCN(C(=O)c2ccc3ccccc3c2)C1 (stereo unspecified),0.8,2.9,1.2,-3.3,-5.7,16.5*
Cc1ccc(C(=O)NC(=S)NNC(=O)c2ccccc2)cc1,86.6*,-23.3,39.7*,13.3,-2.2,-19.1
OC(c1cccc(F)c1)c1ncc(-c2ccc(C(F)(F)F)cc2)[nH]1 (stereo unspecified),2.4,-5.0,-0.5,5.7,-6.7,1.0
COc1cc(/C=N/N2C(=O)CSC2=S)cc(Br)c1O,69.4*,-21.3,55.7*,10.0,8.5,-30.4
Nc1ccccc1CNc1nc(NCCO)nc2c1ncn2CCN1CCOCC1,0.8,13.2,2.8,-4.7,-9.8,8.3
CC(C)C[C@H](NC(=O)c1nc[nH]c1C(=O)N1CCN(C(=O)OC(C)(C)C)CC1)C(=O)OC(C)(C)C,0.2,9.6,0.6,5.6,0.5,25.3*
SMILES,M4 ag,M5 PAM,M5 ag,CHRM5 antagonist,CHRM4 antagonist,M4 PAM
COC(=O)c1sc(NC(=O)c2c(OC)cccc2OC)c(C#N)c1C,0.4,-4.2,-2.1,9.0,-5.7,-4.6
O=C1c2ccccc2C(Nc2cccnc2)N1Cc1ccccc1Cl (stereo unspecified),11.6,-8.6,-1.7,6.7,3.7,-10.7
Cc1nc([N+](=O)[O-])nn1C12CC3CC(CC(Cl)(C3)C1)C2,7.2,1.1,-2.4,-5.5,3.4,-3.0
Cc1cc(=O)oc2c(C)c(OC(C)C(=O)Nc3ccc(N4CCC(C)CC4)cc3)ccc12 (stereo unspecified),-0.2,21.3*,-2.4,-13.6,-18.8,-3.5
CC(C)Cn1c(N)c(C(=O)CCl)c(=O)n(C)c1=O,2.9,-3.7,5.0,10.5,3.4,2.7
Cc1ccc(NS(=O)(=O)c2c(C)[nH]c(C)c2C(=O)N2CCCCC2)c(Br)c1,1.4,-3.5,-4.6,7.1,1.0,2.0
O=C(COC(=O)C1(c2ccccc2)CCCC1)N1CCNC1=O,1.3,4.6,-5.6,3.1,-5.3,5.5
COC(=O)c1ccc2nc(C3CCCCC3)c(Cc3ccccc3)n2c1,-0.2,-8.7,-5.3,-6.8,1.9,-6.7
COc1cc(CNCCc2c[nH]c3ccccc23)ccc1OCc1ccc(F)cc1,47.3*,-4.5,7.2,11.9,47.0*,-1.5
COc1ccc(C2C(C(=O)N3CCN(C)CC3)c3ccccc3C(=O)N2C2CCCCC2)cc1 (stereo unspecified),1.6,22.2*,-10.7,-8.1,-9.0,22.4*
O=c1[nH][nH]c(-c2ccccc2)c1C=Nc1ccc(F)cc1F,1.8,7.6,1.6,-2.9,-3.8,21.3*
CCCc1cc(=O)[nH]c(SCC(=O)NC2(C#N)CCCCC2)n1,0.4,8.9,-0.4,1.4,-10.8,22.8*
CC(C)(C)N(Cc1cc2ccccc2[nH]c1=O)C(=O)C1CCCCC1,-0.2,-0.1,11.4,78.7*,2.5,1.8
COC(/C(=N/O)c1ccc(Cl)cc1)c1ccccc1 (stereo unspecified),4.9,-20.3,-5.4,29.4*,28.3*,-15.2
COC(=O)c1ccc(Oc2ccc3nnc(C)n3n2)cc1,0.1,5.2,2.5,-0.8,6.8,12.0
Cc1[nH]c2ccccc2c1CCNS(=O)(=O)c1ccc(S(N)(=O)=O)cc1,2.0,12.9,-1.4,4.4,-10.2,15.9*
COc1ccc(/C=C(/NC(=O)c2ccc(OC)c(OC)c2)C(=O)NCCCn2ccnc2)cc1,-0.4,1.6,-1.1,8.8,-6.2,3.2
COc1cccc(/C(=N/O)C2CC2c2ccc(Cl)cc2)c1 (stereo unspecified),0.0,-3.5,-1.8,6.4,-2.6,-1.1
Cc1ccc(CC2C(=O)N(CC(=O)O)C(=O)C2C)cc1 (stereo unspecified),1.0,-0.5,0.9,3.4,28.8*,14.9
Cc1cccc(NC(=S)NC(=O)CCc2ccccc2)c1,-1.8,-1.6,-5.8,-3.5,-0.7,-1.7
Cc1cc(N2CCCC2)c(F)cc1/C=C\[N+](=O)[O-],29.7,-12.7,25.3*,64.3*,10.8,-9.2
